According to the EternaBench riboswitch data:

Test system: MS2 coat protein
Test: apparent Kd, MS2 coat protein; higher = weaker binding; RNA-MaP array; FMN 200 µM where present
Outline: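 SNAP-549-labelled MS2 coat protein, doubled from 0.7 or 1.5 nM to 3 µM, was titrated over designs transcribed by stalled E. coli RNA polymerase on Illumina sequencing-chip clusters. Titrations were run without and then with constant ligand in 100 mM Tris-HCl pH 7.5, 80 mM KCl, 4 mM MgCl2, BSA, DTT, yeast tRNA and Tween-20. The apparent Kd is the median of filtered per-cluster fits to green signal normalised to red-channel RNA signal and control-cluster median Fmax.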

[1] = designed as: OFF switch for flavin mononucleotide, no ligand
[2] = ligand present: flavin mononucleotide, designed as: OFF switch for flavin mononucleotide
[3] = designed as: ON switch for flavin mononucleotide, no ligand
[4] = ligand present: flavin mononucleotide, designed as: ON switch for flavin mononucleotide

Sequence | apparent Kd [1] [nM] | apparent Kd [2] [nM] | apparent Kd [3] [nM] | apparent Kd [4] [nM]
AACAGGACAGGAUAUACAUGAGGAUCACCCAUGUGAGAAUUAAGUAGAUUGCCACAGAGUAGAAGGGUCCUGGA | 66.6 | 91.2 | – | –
AAAACUGCUCAGGAUAUUUGUGUGUCAGGGCAUAAAGAAGGGAGCACAUGAGGAUCACCCAUGUGUUGGGUUCC | 98.5 | 149 | – | –
AAGAGUGCAGGAUAUACUUGUUAGGACGGUUGGAUGGUUUGACAUGAGGAUCACCCAUGUAGAAGGGCAGAGAG | 67.7 | 67.8 | – | –
UAUAUAUAGUAAGGAUAUGUAUAAAUUUUAUAAACAGAAGGUACUGACAUGAGGAUCACCCAUGUUUUAGUGUGGGCAUGUAGA | 96.2 | 147 | – | –
CGCCAUUUAACAACGGCGCGGUCGAGAAGGGUACAUGAGGAUCACCCAUGUCACGUUCCUCCUGUACAGGAUAUCGUACGGGUA | 67 | 146 | – | –
ACGGAACAUGAGGAUCACCCAUGUAUCUGAGAUAAGCUCUCGCAGGAUAUUGAGAGAAGCCUAUUCGAGAAGGGUGACAGCAAA | – | – | 90.1 | 30.1
CGUUAAUAUCGAGGAUAUGUCUAGACACAUGAGGAUCACCCAUGUAUGUGUAUAGAAGGCGAUAUUAACAGCAUGUUACAUGCU | – | – | 41 | 16.7
ACCGUAUGAACAUGAGGAUCACCCAUGUAUCCGAAAGGGAAUGAGGAUAUCGAUAGCAAAGCUAUCGAGAAGGCAUGGGACGGU | – | – | 460 | 434
CUCCCAUGUGUAGGAUAUAGAAAACCGAAAUGGCUAGAAGGACACAUGAGGAUCACCCAUGUAACCUUAACUUAGUGUACCGGG | 53.3 | 124 | – | –
GCCGCUGUAGGAUAUGCCAGGGUGGCAGCUUGAUGUGUGGCACAUGAGGAUCACCCAUGUAGAAGGACAGAAAG | 18.7 | 50.8 | – | –
GGGUACAUCGGAGGAUAUCAUGUAAAUACAUGAGGAUCACCCAUGUCGAUGGAGACAUCGGAAAUUGAGAAGGCCGAUGUACCG | – | – | 16.9 | 4.87
CUGAAGUCAGGAUAUCGUUAAUUUAGUUGUUUGUAUUAGUUCGAGAAGGGACAUGAGGAUCACCCAUGUAAGUU | 33.6 | 51.3 | – | –
AUAUAUAUAAGGUAGGAUAUACUAAAGUAAACAUGAGGAUCACCCAUGUAAAGAAAGAAACUCAUGUAGAAGGACCAUAUAUAUAU | – | – | 171 | 36.5
GUGGCACAUGAGGAUCACCCAUGUCAGGAUAUCGCGUGGUUUUUUGCGGCCGCGCGCGCGAGAAGGGACGUCUU | 39.2 | 38.1 | – | –
CUGCUCCGUGUAGGAUAUGCAUACUCCCACUAUGCAGAAGGACAUGAGGAUCACCCAUGUAUGUUAUUAUCACGUGUAGCGUAC | 28.7 | 72.9 | – | –
CAAUUUAUUGCAGGAUAUACAAUACAAUGAUUAGUAGAAGGGUAUAAUACAUGAGGAUCACCCAUGUCAUGUGUCAUAAUAACC | 36.7 | 27.6 | – | –
GUGAAACAUGAGGAUCACCCAUGUCAGGAUAUGAUACUAUGUACUUCGGUACAUAGUAUCAGAAGGGACAGUGA | 77.9 | 101 | – | –
UGGUAACAUGAGGAUCACCCAUGUCAGGAUAUCAGUAAGAAUAGAUUAGAGUAGAAGAUGAGAAGGGACUAUAU | 31.9 | 29.5 | – | –
AAUCUGUCGGUAGGAUAUCAGUUAGGAGAGCCGACAUGAGGAUCACCCAUGUACAGAAUCAAGGGUGAGAAGGACCGGGUAGUA | – | – | 114 | 111
AUUAUUUAUAGUUAUUUUUAUUUUACAGAAGGUGAAUUAUUUACAUGAGGAUCACCCAUGUUCUUCAAGGAUAUGUUGUUAUAC | – | – | 49.4 | 22.1
GGUAGAAACAUUAACAUGAGGAUCACCCAUGUCAAAAGAAAUGAGGAUAUCGUCUACAAUGUAUAUGAGAAGGCAUGGUCUGCC | – | – | 20.2 | 14.6
AGGGUGGGCUCAGGAUAUCAGGAAGAGAUGUGGACAUGAGGAUCACCCAUGUACCAGUGUUGUUAUGAGAAGGGAGAUACUGUA | – | – | 52.3 | 28.8
AAGCAGGUAAUAAAGUAGAAAUACAUGAGGAUCACCCAUGUAUAGGAUAUCGUCAGGAAUACUGACGAGAAGGAUACAUCCUGC | 15.3 | 18.6 | – | –
CUCUUUUAAGGAUAUACAUGAGGAUCACCCAUGUGCAUAGGUAUGUCCGGGUCCUGGAGUAGAAGGUGGGACGG | 70.3 | 58.4 | – | –
UGAUAGCACAGAGGAUAUGCGUUGUGUUAUCUCUACAUGAGGAUCACCCAUGUAGAAGGCUGUGCUAUCUAAGUCGGAAACGAU | 5.57 | 7.16 | – | –
GCAGCAUCUGCAGGAUAUCAGCACGUGUAGUGCUGAGAAGGGCACAUGAGGAUCACCCAUGUGAUCAAUUAAUAUAGAUGCUGC | 5.78 | 15.8 | – | –
AAAACAUGAGGAUCACCCAUGUAAAGAUCGGUUAAUUAAAGUGAGGAUAUACAAAAUUUUAUAUAGUAGAAGGCACUGGGUACA | – | – | 30.2 | 33.4
CCUUUGAAGAUCCUAAAUUUCGACAUGAGGAUCACCCAUGUGCAGGAUAUCGUGCCAGUGAUGUACGAGAAGGGCAGACUCUGC | 54.3 | 58 | – | –

Sequence | apparent Kd [1] [nM] | apparent Kd [2] [nM] | apparent Kd [3] [nM] | apparent Kd [4] [nM]
GCGUAAGUCACAGGAUAUCCAACAUGAGGAUCACCCAUGUAAAAGUGCCGCAUUAGAAUGCGACUGGAGAAGGGUGAUUCGUCG | – | – | 51.3 | 23.4
UUGGACGUCGUAGGAUAUGUAGGAUAUUCCUACAUGAGGAUCACCCAUGUUGACAUGGAAGAAUGACAGAAGGACGAUGUCCAU | – | – | 712 | 11.8
CAGCGAAAGUAGAAGGCAGUACUGAUACAGUACUGAGGAUAUACAUGAGGAUCACCCAUGUACUUCAGCUGGAAAUAAAUAAAA | 5.59 | 6.32 | – | –
CGACCCUGAACGAAAUCAUGCAGUCAGGAUAUACAUGAGGAUCACCCAUGUGCGUACCAACUCGUGUAGAAGGGACUUUCAGGA | 15.6 | 32.3 | – | –
UUUUAACAUGAGGAUCACCCAUGUGAGGAUAUCGAAAUUUAUAUUUAUAUUAAUAAAUCGAGAAGGCACAUUUU | 117 | 117 | – | –
UGAACUAUGUAGAAGGCCCAUAUUUAUACUUAGGGAGGAUAUACAUGAGGAUCACCCAUGUAUAGAGCAAGUGGACUUGUCACU | 17.9 | 20.2 | – | –
CGUAGCUCCUGUUCGAAUCUCCGUGAGGAUAUCUUCAGACAUGAGGAUCACCCAUGUACAAAGGAAGAGAAGGCACGGUCCGAU | – | – | 4.86 | 4.33
CUUGUGUGAGGAUAUGACAAUGGUAUCUUCGGAUACCAUUGUCAGAAGGUACAUGAGGAUCACCCAUGUAGAUC | 91 | 140 | – | –
UUAAAUCAUGUAGGAUAUGCAUGGCGAAGCUACGCAGAAGGACAUGAGGAUCACCCAUGUGCUAGCGUCUGAGAACAGAUGCAA | 42 | 235 | – | –
UAUAUAAUAUUUCACAUGAGGAUCACCCAUGUACAUGGGAUAGAGGAUAUACAAAUAUUAGUGGUGUAGAAGGUUAAUAUAUAU | 158 | 101 | – | –
AACAGCUCGUCAGGAUAUAUUUUCUUUUUAUGUAUUUAUGUACAUGAGGAUCACCCAUGUUGUUUGUAGAAGGGACGAGCUGAA | 20.1 | 16.7 | – | –
GAUUAACAUGAGGAUCACCCAUGUCGUUUAAUGGGAGGAUAUACGUGGACCGUAGUCCGCGUAGAAGGCCUAAUUG | – | – | 90.8 | 26.9
AGAAACUACGAGAAGGACAUGUGGUCAAAACGAAACAUGAGGAUCACCCAUGUAGGAUAUCGUAGUUUCAGGAUCGUGAGAUCA | 265 | 429 | – | –
UAAAAGACUAGCAAAUAAGUUCCACAUGAGGAUCACCCAUGUCAGGAUAUGAGCAGCAAAGCUGCUCAGAAGGGACAGCUAGUC | 5.53 | 6.99 | – | –
AAAAAAUGAGGAUAUACAUGAAAAAAAAAAAAAAAAAAAAAACAUGAGGAUCACCCAUGUAGAAGGCGUAAAAA | 51.2 | 41.4 | – | –
GCAACGCCUGACAUGAGGAUCACCCAUGUUAGAUUGUUAUGUCAGGAUAUAGUCUCGAAACGAGACUAGAAGGGAUAUGUUGCU | – | – | 888 | 122
UGUGUGUGACAGGAUAUGCAGGUUAUGAGACGGGUAGAAGGGUCUACAUGAGGAUCACCCAUGUGGCCGGUUGG | 18 | 16.9 | – | –
GAAGCAGAUCAGAAGGACAACGUAGUUUCUGGCUUGGUGGCCCUCGUUUGUAGGAUAUGAUCUAACAUGAGGAUCACCCAUGUG | – | – | 53.2 | 11.7
CCAUGGUGGGCAGGAUAUCGUCCAGCUUGCGGACGAGAAGGGCCAGAACAUGAGGAUCACCCAUGUGAAAGGCGGGUUGUCCAA | 21.6 | 103 | – | –
CCUGUGGCAUGAGGAUAUGGUCAGCUUUGCUGACCAGAAGGCAUGUCAAUAGACAUGAGGAUCACCCAUGUAGUUAACACAGGA | – | – | 535 | 42.6
GCGUUGAACGAGAAGGCCAAUACAUGAGGAUCACCCAUGUUUAGAUGUUUUGGAGGAUAUCGUACGUCGUCUCAUGAGCAACGC | 6.68 | 7.92 | – | –
CUCAUGUGAGGAUAUGUGAUCAACCUUCUAUAUAGAUGAUUACAGAAGGCACAUGAGGAUCACCCAUGUAGAUC | 23.4 | 18.3 | – | –
GGUGUCGCAUGAGGAUAUGGUCAGCUUUGCUGACCAGAAGGCAUGUCGAUAGACAUGAGGAUCACCCAUGUAGUAAAGACACCA | – | – | 990 | 72.7
UCUCUUCUGUAGAAGGCCCGACUUGUGAAGACAACAAUGCUAUAGAAGUAGGGAGGAUAUACAUGAGGAUCACCCAUGUAGGAA | 11.6 | 29.3 | – | –
AUUAUAUAGUCAGGAUAUAGAAUAUUAUUUUAACAUGAGGAUCACCCAUGUAACCUUAUGUGUAGCUAGAAGGGACAUUUAUUA | 85.5 | 131 | – | –
UUAUGUGGCGUAGGAUAUCAUUAGAUUUGUAAUUUAAUUGUAAUUUCCAUAUGAGAAGGACGUAUACAUGAGGAUCACCCAUGU | 14.8 | 17.7 | – | –
CUCUUAGCAGGAUAUACAUUAUCCCAGUCAUGGUCGGCGACACAUGAGGAUCACCCAUGUAGAAGGGCUAUGAG | 23.4 | 52.8 | – | –
